Laboratory results reported in ChEMBL document CHEMBL5325428 (Eur J Med Chem, 2023).

Columns and labels:
Procathepsin L = Procathepsin L (Homo sapiens, UniProt P07711); test: Inhibition of human Cathepsin L; format: toxicity
Summary of the method: (§1)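 Commercial purified human proteases were assayed following the manufacturers' procedures. IC50 values are mean ± SD.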

[1] = test system: Feline infectious peritonitis virus; test: Antiviral activity against FIPV 1146 infected in CRFK cells assessed as inhibition of viral replication incubated for upto 168 hrs by TCID50 method; format: functional, organism-based; conditions: Alphacoronavirus 1, 1146, CRFK
Summary of the method: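 Crandell-Rees feline kidney cells infected with FIPV-1146; test compounds added to the medium at various concentrations. EC50 was fitted from the dose-dependent inhibition curve with a variable slope. Values are mean ± SD.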

Cathepsin B = Cathepsin B (Homo sapiens, UniProt P07858); test: Inhibition of human Cathepsin B; format: toxicity; summary of the method: as §1
chymotrypsin = chymotrypsin (Homo sapiens, UniProt P17538+P40313+Q6GPI1+Q99895); test: Inhibition of human chymotrypsin; format: toxicity; summary of the method: as §1
Prothrombin = Prothrombin (Homo sapiens, UniProt P00734); test: Inhibition of human thrombin; format: toxicity; summary of the method: as §1
[2] = Safety index, ratio of CC50 for cytotoxicity against human HEK293T cells to EC50 for antiviral activity against SARS-CoV-2 Wuhan-HU-1 infected in HEK293T cells; format: toxicity, cell-based; conditions: read-out: Ratio CC50/EC50
Summary of the method: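 In vitro safety index was calculated as the 293T CC50 divided by the SARS-CoV-2 replicon EC50.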

[3] = target: Replicase polyprotein 1ab (Severe acute respiratory syndrome coronavirus 2, UniProt P0DTD1); test: Inhibition of N-terminal His6-tagged full length SARS-CoV-2 3CLpro using FAM-SAVLQ as substrate preincubated with enzyme for 1 hr followed by susbtrate addition and measured after 1 hr by FRET assay
Neutrophil elastase = target: T1, Neutrophil elastase (Homo sapiens, UniProt P08246); test: Inhibition of human neutrophil elastase; format: toxicity; summary of the method: as §1
T1 sequence (P08246 whole entry): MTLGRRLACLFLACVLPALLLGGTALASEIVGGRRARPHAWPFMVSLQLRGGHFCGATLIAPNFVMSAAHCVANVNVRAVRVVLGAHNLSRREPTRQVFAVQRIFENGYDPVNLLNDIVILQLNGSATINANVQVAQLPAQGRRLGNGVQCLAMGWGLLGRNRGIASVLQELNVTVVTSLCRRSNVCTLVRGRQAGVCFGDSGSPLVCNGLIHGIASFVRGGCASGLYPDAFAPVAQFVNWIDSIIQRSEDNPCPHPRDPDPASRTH

Cathepsin G = target: T2, Cathepsin G (Homo sapiens, UniProt P08311); test: Inhibition of human Cathepsin G; format: toxicity; summary of the method: as §1
T2 sequence (P08311 whole entry): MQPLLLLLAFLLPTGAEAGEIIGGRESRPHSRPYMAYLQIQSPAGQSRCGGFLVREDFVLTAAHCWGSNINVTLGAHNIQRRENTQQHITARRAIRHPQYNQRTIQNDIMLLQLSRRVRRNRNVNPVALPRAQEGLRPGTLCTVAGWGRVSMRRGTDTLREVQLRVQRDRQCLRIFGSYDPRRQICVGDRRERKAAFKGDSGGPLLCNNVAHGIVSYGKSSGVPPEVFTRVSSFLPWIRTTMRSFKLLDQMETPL

Cathepsin D = Cathepsin D (Homo sapiens, UniProt P07339); test: Inhibition of human Cathepsin D; format: toxicity; summary of the method: as §1
Cathepsin D, sequence (P07339 65-162 limits assumed): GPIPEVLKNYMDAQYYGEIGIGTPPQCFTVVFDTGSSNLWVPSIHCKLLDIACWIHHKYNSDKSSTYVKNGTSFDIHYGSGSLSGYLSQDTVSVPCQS
Cathepsin D, sequence (P07339 169-412 limits assumed): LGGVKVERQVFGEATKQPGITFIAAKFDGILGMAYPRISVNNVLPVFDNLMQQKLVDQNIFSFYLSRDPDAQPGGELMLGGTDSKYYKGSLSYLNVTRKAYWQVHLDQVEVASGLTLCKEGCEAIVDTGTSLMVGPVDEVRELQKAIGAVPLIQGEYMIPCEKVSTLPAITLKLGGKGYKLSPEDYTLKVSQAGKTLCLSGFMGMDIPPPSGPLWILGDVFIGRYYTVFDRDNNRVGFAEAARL

[4] = Cytotoxicity against human HEK293T cells assessed as reduction in cell viability incubated for 72 hrs by CytoTox 96 nonradioactive assay; format: toxicity, cell-based, HEK-293T
SARS-CoV-2 = test: Antiviral activity against SARS-CoV-2 Wuhan-HU-1 infected in HEK293T cells assessed as inhibition of viral replication incubated for 30 hrs by luciferase reporter gene assay; format: functional, organism-based; conditions: Severe acute respiratory syndrome coronavirus 2, Wuhan-HU-1, HEK-293T
Summary of the method: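 This is a non-infectious Wuhan-Hu-1 replicon system, not infectious virus. Replicon RNA was electroporated into 293T cells, which were then incubated for 30 h with compound at 2, 0.5, 0.1 and 0.02 µM or with 0.1% DMSO. Read-out was luciferase activity. Values are mean ± SD.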

[5] = Inhibition of MERS-CoV 3CLpro using FAM-SAVLQ as substrate preincubated with enzyme for 1 hr followed by susbtrate addition and measured after 1 hr by FRET assay; design: species or system Middle East respiratory syndrome-related coronavirus

Procathepsin L, sequence (P07711 whole entry): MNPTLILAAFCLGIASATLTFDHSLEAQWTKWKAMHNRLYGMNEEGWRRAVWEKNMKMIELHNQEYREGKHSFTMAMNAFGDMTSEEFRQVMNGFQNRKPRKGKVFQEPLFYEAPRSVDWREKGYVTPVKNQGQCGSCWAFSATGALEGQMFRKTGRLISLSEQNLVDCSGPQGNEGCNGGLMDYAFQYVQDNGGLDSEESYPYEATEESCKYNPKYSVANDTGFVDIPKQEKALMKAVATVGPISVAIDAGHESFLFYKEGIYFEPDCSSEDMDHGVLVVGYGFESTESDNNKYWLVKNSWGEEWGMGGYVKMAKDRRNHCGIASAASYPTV

Compound `[2H]C([2H])(OC(=O)N[C@@H](CC(C)C)C(=O)N[C@H](C=O)C[C@@H]1CCNC1=O)C(C)(C)Oc1ccc(Cl)cc1` has an IC50 (Procathepsin L) of 40 nM, an EC50 [1] of 100 nM and an IC50 (Cathepsin B) of 800 nM. For the same compound, the IC50 (chymotrypsin) was greater than 50000 nM, the IC50 (Prothrombin) was greater than 50000 nM and the selectivity ratio [2] was 3330. The IC50 [3] was 170 nM, the IC50 (Neutrophil elastase) was greater than 50000 nM and the IC50 (Cathepsin G) was greater than 50000 nM. It also gave an IC50 (Cathepsin D) greater than 50000 nM, a CC50 at 72 h [4] greater than 50000 nM and an EC50 (SARS-CoV-2) of 15 nM.

`CC(C)C[C@H](NC(=O)OCC(C)(C)Sc1cccc(Cl)c1)C(=O)N[C@H](C=O)C[C@@H]1CCNC1=O` gave an IC50 (Procathepsin L) of 30 nM, an EC50 [1] of 190 nM and an IC50 (Cathepsin B) of 1400 nM. It also gave an IC50 (chymotrypsin) greater than 50000 nM, an IC50 (Prothrombin) greater than 50000 nM and an IC50 [5] of 110 nM. The selectivity ratio [2] was 3330, the IC50 [3] was 150 nM and the IC50 (Neutrophil elastase) was greater than 50000 nM. For the same compound, the IC50 (Cathepsin G) was greater than 50000 nM, the IC50 (Cathepsin D) was greater than 50000 nM and the CC50 at 72 h [4] was greater than 50000 nM. The EC50 (SARS-CoV-2) was 10 nM.

`CC(C)C[C@H](NC(=O)OCC(C)(C)Sc1ccccc1)C(=O)N[C@H](C=O)C[C@@H]1CCNC1=O` showed an IC50 (Procathepsin L) of 30 nM, an EC50 [1] of 80 nM and an IC50 (Cathepsin B) of 1900 nM. It also gave an IC50 (chymotrypsin) greater than 50000 nM, an IC50 (Prothrombin) greater than 50000 nM and an IC50 [5] of 80 nM. For the same compound, the selectivity ratio [2] was 3330, the IC50 [3] was 70 nM and the IC50 (Neutrophil elastase) was greater than 50000 nM. It also gave an IC50 (Cathepsin G) greater than 50000 nM, an IC50 (Cathepsin D) greater than 50000 nM and a CC50 at 72 h [4] greater than 50000 nM. The EC50 (SARS-CoV-2) was 12 nM.

For `[2H]C([2H])(OC(=O)N[C@@H](CC(C)C)C(=O)N[C@H](C=O)C[C@@H]1CCNC1=O)C(C)(C)Sc1ccccc1`, the IC50 (Procathepsin L) was 30 nM, the EC50 [1] was 100 nM and the IC50 (Cathepsin B) was 2000 nM. For the same compound, the IC50 (chymotrypsin) was greater than 50000 nM, the IC50 (Prothrombin) was greater than 50000 nM and the IC50 [5] was 60 nM. For the same compound, the selectivity ratio [2] was 3330, the IC50 [3] was 200 nM and the IC50 (Neutrophil elastase) was greater than 50000 nM. For the same compound, the IC50 (Cathepsin G) was greater than 50000 nM, the IC50 (Cathepsin D) was greater than 50000 nM and the CC50 at 72 h [4] was greater than 50000 nM. For the same compound, the EC50 (SARS-CoV-2) was 11 nM.

`CC(C)C[C@H](NC(=O)OCC(C)(C)Oc1cccc(Cl)c1)C(=O)N[C@H](C=O)C[C@@H]1CCNC1=O` gave an IC50 (Procathepsin L) of 20 nM, an EC50 [1] of 60 nM and an IC50 (Cathepsin B) of 900 nM. It also gave an IC50 (chymotrypsin) greater than 50000 nM, an IC50 (Prothrombin) greater than 50000 nM and a selectivity ratio [2] of 3330. It also gave an IC50 [3] of 190 nM, an IC50 (Neutrophil elastase) greater than 50000 nM and an IC50 (Cathepsin G) greater than 50000 nM. It also gave an IC50 (Cathepsin D) greater than 50000 nM, a CC50 at 72 h [4] greater than 50000 nM and an EC50 (SARS-CoV-2) of 13 nM.
